Among the data in ChEMBL document CHEMBL1129265, “Synthesis and characterization of pseudopeptide bradykinin B2 receptor antagonists containing the 1,3,8-triazaspiro[4.5]decan-4-one ring system” (J Med Chem, 1996) are Ki and ED50 values, retold here.

In assay [1] the target is T1, B2 bradykinin receptor (Homo sapiens, UniProt P30411).
T1 sequence (P30411 whole entry): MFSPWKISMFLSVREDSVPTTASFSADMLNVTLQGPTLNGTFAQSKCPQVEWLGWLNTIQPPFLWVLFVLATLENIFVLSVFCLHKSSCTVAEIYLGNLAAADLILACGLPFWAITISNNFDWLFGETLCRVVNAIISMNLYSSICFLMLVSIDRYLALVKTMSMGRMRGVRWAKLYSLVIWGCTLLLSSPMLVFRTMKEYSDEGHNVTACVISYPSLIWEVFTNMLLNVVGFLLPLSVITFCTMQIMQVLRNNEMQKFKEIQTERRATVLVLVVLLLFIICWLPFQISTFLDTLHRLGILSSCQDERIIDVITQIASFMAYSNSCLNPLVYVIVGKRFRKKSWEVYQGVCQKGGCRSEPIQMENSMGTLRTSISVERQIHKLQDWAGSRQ
Put plainly: Affinity to human Bradykinin receptor B2 in CHO cell membranes determined by displacement of [3H]-NPC 17731. In short, it runs like this:
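Membranes from CHO/K cells transfected with human B2 receptor, grown in Ham's F12 with 10% FBS and 500 ug/mL G418. Buffer: 25 mM TES, 1 mM 1,10-phenanthroline, pH 6.8, with bacitracin and 0.1% BSA. Competition versus [3H]NPC-17731, 15 pM final. 1 uM bradykinin defines nonspecific binding. 90 min at 25 °C, then filtration on PEI-soaked GF/B and scintillation counting. n=3.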
For orientation: Displacement assays read how much labelled ligand stays bound in the presence of the test substance.

Assay [2] is filed under the species Rattus norvegicus. The experiment in a line: Pharmacological profile in bradykinin induced assay in rats ([…] in rats). In kind it is functional. Put shortly:
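Anesthetized Sprague–Dawley rats, carotid mean arterial pressure, jugular iv dosing, tracheotomy. After 30 min stabilization, three bradykinin injections (12 ug/kg iv, 5 min apart) set baseline hypotension. Test agent is given iv 10–15 min later, followed 5 min after by bradykinin challenge. Successive increasing doses give a cumulative dose–response; ED50 reported, n=4.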

The species named for assay [3] is Oryctolagus cuniculus. Put plainly: Pharmacological profile in bradykinin induced assay in rabbits ([…]). The format is functional. In short, it runs like this: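 Male New Zealand white rabbits, 1.5–2.0 kg, acepromazine premedicated, pentobarbital anesthetized. Carotid catheter records mean arterial pressure continuously. Three bolus bradykinin doses (1 ug/kg iv) set baseline. Antagonist in saline is then given iv at rising doses (0.03–1000 ug/kg), each followed after 5 min by a bradykinin bolus. Percent inhibition of hypotension per animal; ED50 by probit; n=4.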

As usually defined, the Ki is the equilibrium dissociation constant of an inhibitor or competing ligand from its target. The term ED50 denotes the midpoint of the dose-response relation. The compound `CC(=O)CN1CN(c2ccccc2)C2(CCN(C)CC2)C1=O` registered a Ki in assay [1] of 7.7 nM. Further, the ED50 is 0.4 mg/kg in assay [2] and 0.0221 mg/kg in assay [3]. `CC(=O)CN1CN(CC2CCCCC2)C2(CCN(C)CC2)C1=O` had an inhibition constant Ki in assay [1] of 6.8 nM. That is a single-digit nanomolar value. In the case of `CC(=O)CN1CN(c2ccc(C)cc2)C2(CCN(C)CC2)C1=O`, the affinity in assay [1], expressed as Ki, was 6.3 nM. The Ki values of the last two compounds are within 1.5-fold of each other.

As for `CC(=O)CN1CN(CCc2ccccc2)C2(CCN(C)CC2)C1=O`, in assay [1], the affinity corresponds to a Ki of 0.15 nM. This Ki is about 42-fold lower than that of the compound before. In turn, `CC(=O)CN1CN(C2CCCCC2)C2(CCN(C)CC2)C1=O` showed a Ki in assay [1] of 0.57 nM. For the same compound, the results for the ED50 in assay [2] and in assay [3] were 0.6 mg/kg and 0.0086 mg/kg, respectively.

In assay [1], `CCCN1CN(CC(C)=O)C(=O)C12CCN(C)CC2` had a Ki of 27 nM. In other words, the double-digit nanomolar range.
